Source: ChEMBL document CHEMBL1128218, “New alpha-thiol dipeptide dual inhibitors of angiotensin-I converting enzyme and neutral endopeptidase EC 3.4.24.11” (J Med Chem, 1995)

Columns and labels:
Neprilysin = target: T1, Neprilysin (Rattus norvegicus, UniProt P07861); assay: Evaluation of in vitro inhibitory activity against Neutral endopeptidase
T1 sequence (P07861 whole entry): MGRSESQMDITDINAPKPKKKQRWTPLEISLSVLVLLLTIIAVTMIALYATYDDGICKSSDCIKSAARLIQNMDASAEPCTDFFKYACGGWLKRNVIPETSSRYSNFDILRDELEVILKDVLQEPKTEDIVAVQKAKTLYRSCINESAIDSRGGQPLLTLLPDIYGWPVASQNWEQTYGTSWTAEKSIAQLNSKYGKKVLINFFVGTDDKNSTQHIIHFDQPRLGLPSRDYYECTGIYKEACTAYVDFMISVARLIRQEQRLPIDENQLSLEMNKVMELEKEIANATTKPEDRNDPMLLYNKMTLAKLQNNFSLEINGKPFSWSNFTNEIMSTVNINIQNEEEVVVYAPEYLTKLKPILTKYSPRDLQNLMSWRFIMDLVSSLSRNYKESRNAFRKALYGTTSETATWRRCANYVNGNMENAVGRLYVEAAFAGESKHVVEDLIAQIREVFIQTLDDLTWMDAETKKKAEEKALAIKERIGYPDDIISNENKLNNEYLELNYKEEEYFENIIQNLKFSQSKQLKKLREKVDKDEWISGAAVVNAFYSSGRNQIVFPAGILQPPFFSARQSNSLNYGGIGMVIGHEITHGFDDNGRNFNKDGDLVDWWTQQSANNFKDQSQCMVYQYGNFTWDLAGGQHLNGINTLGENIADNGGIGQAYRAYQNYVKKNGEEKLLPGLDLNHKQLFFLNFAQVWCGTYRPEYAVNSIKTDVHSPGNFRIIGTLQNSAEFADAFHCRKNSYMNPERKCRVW
How it was run: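 Rat kidney cortex membrane homogenate (4.2 μg protein) preincubated 10 min at 25 °C with increasing inhibitor concentrations. Then 500 μM GAAP (final) in 50 mM Tris pH 7.4 with leucine aminopeptidase M, 25 min at 25 °C. Done in duplicate; IC50 from curves of seven points near the IC50.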

[1] = target: T2, Angiotensin-converting enzyme (Rattus norvegicus) (UniProt P47820); assay: Evaluation of plasma inhibition of Angiotensin I converting enzyme activity in conscious rat 1 hour after intravenous administration at a dose of 10 mg/kg; type: functional, organism-based; design: dose 10 mg/kg
T2 sequence (whole entry): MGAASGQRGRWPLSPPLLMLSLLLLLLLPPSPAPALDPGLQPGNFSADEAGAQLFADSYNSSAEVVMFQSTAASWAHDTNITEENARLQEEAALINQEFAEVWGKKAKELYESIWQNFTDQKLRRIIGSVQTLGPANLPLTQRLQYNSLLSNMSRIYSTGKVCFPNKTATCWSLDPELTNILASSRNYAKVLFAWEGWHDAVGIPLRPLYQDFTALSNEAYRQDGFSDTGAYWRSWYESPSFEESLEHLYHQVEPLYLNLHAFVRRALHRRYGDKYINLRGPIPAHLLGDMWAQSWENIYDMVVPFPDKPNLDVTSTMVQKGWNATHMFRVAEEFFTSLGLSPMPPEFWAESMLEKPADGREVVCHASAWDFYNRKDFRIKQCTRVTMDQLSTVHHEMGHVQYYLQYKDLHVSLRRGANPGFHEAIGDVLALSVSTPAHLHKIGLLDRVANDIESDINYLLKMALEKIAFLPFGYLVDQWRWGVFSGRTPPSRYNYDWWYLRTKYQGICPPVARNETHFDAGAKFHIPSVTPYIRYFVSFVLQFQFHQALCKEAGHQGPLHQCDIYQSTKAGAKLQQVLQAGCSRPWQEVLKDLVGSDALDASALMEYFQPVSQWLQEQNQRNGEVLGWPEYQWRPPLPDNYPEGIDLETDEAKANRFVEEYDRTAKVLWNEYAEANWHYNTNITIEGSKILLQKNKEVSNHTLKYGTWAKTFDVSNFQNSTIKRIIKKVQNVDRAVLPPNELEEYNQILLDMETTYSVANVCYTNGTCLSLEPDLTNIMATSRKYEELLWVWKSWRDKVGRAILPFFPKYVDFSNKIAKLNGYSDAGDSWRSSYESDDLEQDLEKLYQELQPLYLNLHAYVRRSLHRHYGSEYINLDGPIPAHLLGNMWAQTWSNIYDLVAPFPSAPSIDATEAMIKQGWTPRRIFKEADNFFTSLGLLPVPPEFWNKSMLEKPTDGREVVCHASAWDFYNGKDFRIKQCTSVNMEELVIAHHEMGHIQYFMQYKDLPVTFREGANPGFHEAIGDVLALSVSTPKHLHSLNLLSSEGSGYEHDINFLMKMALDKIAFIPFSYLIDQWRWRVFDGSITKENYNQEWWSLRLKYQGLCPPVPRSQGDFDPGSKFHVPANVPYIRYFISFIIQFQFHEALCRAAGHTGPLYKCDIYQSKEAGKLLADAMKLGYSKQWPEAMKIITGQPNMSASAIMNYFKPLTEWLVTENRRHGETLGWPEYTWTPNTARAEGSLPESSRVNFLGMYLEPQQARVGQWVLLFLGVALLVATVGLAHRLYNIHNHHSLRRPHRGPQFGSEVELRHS
How it was run: (§1)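 Male conscious normotensive Sprague-Dawley rats (275-390 g) fitted the day before with femoral arterial and venous catheters under methohexital anesthesia. Three angiotensin-I challenges (300 ng/kg iv) given as baseline. Compound given iv, ia or po (12.3 mg/kg po dose in 3% cornstarch at 1 mg/mL), then AI challenges repeated at set times. Pressor response compared with the mean baseline response and expressed as % inhibition.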

[2] = target: T2, Angiotensin-converting enzyme (Rattus norvegicus); assay: Evaluation of plasma inhibition of Angiotensin I converting enzyme activity in conscious rat 4 hours after intravenous administration at a dose of 10 mg/kg; type: functional, organism-based; design: dose 10 mg/kg; how it was run: as §1
[3] = target: T2, Angiotensin-converting enzyme (Rattus norvegicus); assay: Evaluation of plasma inhibition of Angiotensin I converting enzyme activity in conscious rat 2 hours after intravenous administration at a dose of 10 mg/kg; type: functional, organism-based; design: dose 10 mg/kg; how it was run: as §1

Compound	IC50 (Neprilysin) [nM]	inhibition [1] [%]	inhibition [2] [%]	inhibition [3] [%]
CC(C)[C@H](S)C(=O)NC1(C(=O)N[C@@H](Cc2ccccn2)C(=O)O)CCCC1	3	73	28	52
CC(C)[C@H](S)C(=O)NC(C)(C)C(=O)N[C@@H](Cc1ccc(O)cc1)C(=O)O	9.2	88	69	81
CC(C)[C@H](S)C(=O)NC1(C(=O)N[C@@H](Cc2cccs2)C(=O)O)CCCC1	1.5	79	44	68
CC(C)[C@H](S)C(=O)NC1(C(=O)N[C@@H](Cc2ccc(O)cc2)C(=O)O)CCOCC1	6.4	43	4	27
CC(C)[C@H](S)C(=O)NC1(C(=O)N[C@@H](Cc2ccc(O)cc2)C(=O)O)CCCC1	1.5	90	83	91
CC(C)[C@H](S)C(=O)NC1(C(=O)N[C@@H](Cc2c[nH]c3ccccc23)C(=O)O)CCCC1	2.1	98	86	92
CC(C)[C@H](S)C(=O)NC1(C(=O)N[C@@H](Cc2ccc(F)cc2)C(=O)O)CCCC1	1.8	85	38	80
CC(C)[C@H](S)C(=O)NC1(C(=O)N[C@@H](Cc2ccc(O)cc2)C(=O)O)CC1	5	91	30	43
CC(C)[C@H](S)C(=O)NC1(C(=O)N[C@@H](CCc2ccccc2)C(=O)O)CCCC1	1.2	72	79	69
CC(C)[C@H](S)C(=O)NC1(C(=O)N[C@@H](Cc2ccsc2)C(=O)O)CCCC1	2.6	97	87	100
CC(C)[C@H](S)C(=O)NC1(C(=O)N[C@@H](Cc2ccc(O)cc2)C(=O)O)Cc2ccccc2C1	25	86	24	59
O=C(O)[C@H](Cc1ccc(O)cc1)NC(=O)C1(NC(=O)[C@@H](S)Cc2ccccc2)CCCC1	3	86	43	75
O=C(CS)NC1(C(=O)N[C@@H](Cc2ccc(O)cc2)C(=O)O)CCCC1	15	44	7	15
